This note sets out measurements from ChEMBL document CHEMBL1155549, “Sialic acid-mimic peptides as hemagglutinin inhibitors for anti-influenza therapy” (J Med Chem, 2010).

Calls of active or inactive are those of the source. The rule behind the calls is not given here. Where a SMILES comes first, the peptide text is derived from it. The star is where a group is joined. Biotin = O=C1N[C@H]2[C@H](CS[C@H]2CCCCC(=O)*)N1

For test [1], the system named is Influenza A virus (A/Wuhan/359/1995(H3N2)). The test is described as follows: Binding affinity to Influenza A virus (A/Wuhan/359/1995 (H3N2)) hemagglutininin by scintillation proximity assay. In general terms: In a scintillation proximity assay essentially only radioactivity close to the scintillant gives light.
In test [2] the test system is Influenza A virus (A/New Caledonia/20/1999(H1N1)). The experiment in a line: (§1) Binding affinity to Influenza A virus (A/New Caledonia/20/1999 (H1N1)) hemagglutininin by avidin-biotin peroxidase complex method. The gist of the method:
(§2)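 HA was coated at 70 μg/mL overnight at 4 °C and blocked with 1% BSA/PBS. C-terminally biotinylated peptides (5-400 μM) were added for 2 h. After PBS washes, peroxidase-streptavidin was added for 1 h, and o-phenylenediamine colour was read as ΔA at 492 nm, in triplicate. Kd came from a Scatchard plot over 20-200 μM peptide.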

Test [3] concerns Influenza A virus (A/Wyoming/03/2003(H3N2)). The experiment in a line: (§3) Binding affinity to Influenza A virus (A/Wyoming/03/2003 (H3N2)) hemagglutininin by avidin-biotin peroxidase complex method. The method, boiled down:
as §2

A short description of test [4]: as §1. The method, boiled down: as §2
A short description of test [5]: as §3. The gist of the method: as §2

`CSCC[C@H](NC(=O)[C@@H](NC(=O)[C@@H]1CCCN1C(=O)[C@H](CO)NC(=O)[C@H](CC(C)C)NC(=O)[C@H](CCCNC(=N)N)NC(=O)[C@@H](C)N)[C@@H](C)O)C(=O)N[C@H](C(=O)N[C@@H](Cc1cnc[nH]1)C(=O)N1CCC[C@H]1C(=O)N[C@@H](CC(N)=O)C(=O)NCC(=O)N[C@@H](C)C(=O)N[C@@H](CCC(N)=O)C(=O)N1CCC[C@H]1C(=O)O)C(C)C`: the result in test [1] was Active.
Turning to `CSCC[C@H](NC(=O)[C@@H](NC(=O)[C@H](CCCNC(=N)N)NC(=O)[C@@H]1CCCN1C(=O)[C@H](C)NC(=O)[C@H](CCCNC(=N)N)NC(=O)[C@H](C)N)[C@@H](C)O)C(=O)N[C@H](C(=O)N[C@@H](Cc1cnc[nH]1)C(=O)N1CCC[C@H]1C(=O)N[C@@H](CCCCN)C(=O)N1CCC[C@H]1C(=O)N[C@@H](C)C(=O)N[C@@H](CCC(N)=O)C(=O)N1CCC[C@H]1C(=O)N[C@@H](CCCCNC(=O)CCCC[C@@H]1SC[C@@H]2NC(=O)N[C@@H]21)C(N)=O)C(C)C` (H-ARAPRTMVHPKPAQPK(Biotin)-NH2), the result in test [2] and in test [3] was inactive.
Take `CC(C)C[C@H](NC(=O)[C@H](CCCNC(=N)N)NC(=O)[C@H](C)N)C(=O)N1CCC[C@H]1C(=O)N[C@@H](CCCNC(=N)N)C(=O)N[C@H](C(=O)N[C@@H](C)C(=O)N[C@H](C(=O)N[C@@H](Cc1cnc[nH]1)C(=O)N1CCC[C@H]1C(=O)N[C@@H](CCCCN)C(=O)N1CCC[C@H]1C(=O)N[C@@H](C)C(=O)N[C@@H](CCC(N)=O)C(=O)N1CCC[C@H]1C(=O)N[C@@H](CCCCNC(=O)CCCC[C@@H]1SC[C@@H]2NC(=O)N[C@@H]21)C(N)=O)C(C)C)[C@@H](C)O` (H-ARLPRTAVHPKPAQPK(Biotin)-NH2): the result in test [2] and in test [3] was inactive.
With `CSCC[C@H](NC(=O)[C@@H](NC(=O)[C@H](CCCNC(=N)N)NC(=O)[C@@H]1CCCN1C(=O)[C@H](CC(C)C)NC(=O)[C@H](CCCNC(=N)N)NC(=O)[C@H](C)N)[C@@H](C)O)C(=O)N[C@H](C(=O)N[C@@H](Cc1cnc[nH]1)C(=O)N1CCC[C@H]1C(=O)N[C@@H](C)C(=O)N1CCC[C@H]1C(=O)N[C@@H](C)C(=O)N[C@@H](CCC(N)=O)C(=O)N1CCC[C@H]1C(=O)N[C@@H](CCCCNC(=O)CCCC[C@@H]1SC[C@@H]2NC(=O)N[C@@H]21)C(N)=O)C(C)C` (H-ARLPRTMVHPAPAQPK(Biotin)-NH2), the result in test [2] and in test [3] was inactive.
Broadly, the Kd is a measure of binding affinity in units of concentration. A low value points to tighter binding. Consider H-ARLPRTMVHPKPAQP-NH2, for which the Activity result in test [1] is “Dose-dependent effect”. Moreover, the dissociation constant (Kd) in test [4] is 31 µM; in test [5], 22 µM.
